Usually inhibition stands for the relative decrease from the control value, in per cent.

These results are taken from ChEMBL document CHEMBL3244017, “Structure--activity relationships of pyrrole amidine antiviral antibiotics. 1. Modifications of the alkylamidine side chain” (J Med Chem, 1979).

Calls of active or inactive are those of the source. Some results are limits rather than exact numbers.

Data set [1] can be described thus: Cytotoxicity against African green monkey BSC1 cells after 24 to 72 hrs by light microscopic analysis. The class given is cell-based, BSC-1. As to conditions: chlorocebus aethiops. The method, boiled down:
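BSC-1 monkey kidney cells incubated with drug at 37 °C, dissolved in 10% Me₂SO in water. Cell destruction was scored by light microscopy at 24, 48 and 72 h. Toxicity was defined as cell death within 2 days. The maximal nontoxic concentration is the nontoxic level whose twofold increase causes toxicity.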

Data set [2] has as its system Human alphaherpesvirus 1. Put plainly: Antiviral activity against Herpes simplex virus 1 HF infected in African green monkey BSC1 cells assessed as inhibition of viral progeny production at 200 ug/ml after 20 to 24 hrs by plaque reduction assay relative to control. The class given is functional. As to conditions: Human alphaherpesvirus 1, HF, BSC-1. The method, boiled down: (§1)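 BSC-1 monkey kidney monolayers in DMEM with 10% fetal bovine serum, infected with HSV-1 strain HF at 10 pfu/cell. Drug, in 10% Me2SO in water, added at infection at the highest noncytotoxic concentration. Cultures held 20–24 h at 37 °C, then sonicated. Progeny titred by plaque assay on BSC-1 (3 h adsorption, agar overlay, 72 h, gentian violet). Inhibition is plaque count with drug versus without.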
On the technique in general: Plaque reduction counts the foci of infection that form in a cell layer.

Data set [3] has as its system BSC-1. Put plainly: Inhibition of Herpes simplex virus 1 HF DNA polymerase-mediated DNA synthesis in African green monkey BSC1 cell nucleus after 60 mins by [3H]-TTP incorporation assay relative to control. The class given is cell-based. As to conditions: Human alphaherpesvirus 1. In short, it runs like this: (§2)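 Nuclei were taken from BSC-1 cells 20 h after HSV-1 infection by Dounce homogenization and low-speed spin. They were washed and incubated with drug for 60 min at 37 °C: 8 × 10⁶ nuclei, 80 mM K phosphate pH 7.4, 250 mM sucrose, 6 mM MgCl₂, 0.4 mM CaCl₂, 0.04 mM dATP/dGTP/dCTP, [³H]TTP, 1 mM ATP, PEP/pyruvate kinase, 5 mM EGTA. Read-out was TCA-precipitable radioactivity.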

Data set [4] deals with BSC-1. Description: Inhibition of Herpes simplex virus 1 HF DNA polymerase-mediated DNA synthesis in African green monkey BSC1 cell nucleus at 400 ug/ml after 60 mins by [3H]-TTP incorporation assay relative to control. The class given is cell-based. As to conditions: Human alphaherpesvirus 1. The method, boiled down:
as §2

For data set [5], the system named is Human alphaherpesvirus 1. Description: Antiviral activity against Herpes simplex virus 1 HF infected in African green monkey BSC1 cells assessed as inhibition of viral progeny production at 25 ug/ml after 20 to 24 hrs by plaque reduction assay relative to control. As to conditions: Human alphaherpesvirus 1, HF, BSC-1. The class given is functional. The method, boiled down:
as §1

The subject of data set [6] is BSC-1. Description: Inhibition of Herpes simplex virus 1 HF DNA polymerase-mediated DNA synthesis in African green monkey BSC1 cell nucleus at 200 ug/ml after 60 mins by [3H]-TTP incorporation assay relative to control. The class given is cell-based. As to conditions: Human alphaherpesvirus 1. In short, it runs like this:
as §2

Data set [7] concerns BSC-1. Put plainly: Inhibition of Herpes simplex virus 1 HF DNA polymerase-mediated DNA synthesis isolated from virus-infected African green monkey BSC1 cells at 25 to 400 ug/ml by [3H]-TTP incorporation assay. The class given is cell-free. As to conditions: Human alphaherpesvirus 1. The method, boiled down:
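HSV DNA polymerase came from nuclear extracts of BSC-1 cells 12 h post-infection, via 70% ammonium sulfate precipitation and sucrose gradients. Assay: 250 mM KCl, 2 mM MgCl₂, 0.05 mM dGTP/dATP/dCTP, 0.01 mM TTP plus [³H]TTP, 500 µg/mL activated calf thymus DNA, 10 mM Tris-HCl pH 8.1, 0.5 µg/mL BSA. Inhibition relative to drug-free reactions.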

Data set [8] has as its system Human alphaherpesvirus 1. Put plainly: Antiviral activity against Herpes simplex virus 1 HF infected in African green monkey BSC1 cells assessed as inhibition of viral progeny production at 50 ug/ml after 20 to 24 hrs by plaque reduction assay relative to control. The class given is functional. As to conditions: Human alphaherpesvirus 1, HF, BSC-1. In short, it runs like this:
as §1

In data set [9] the test system is BSC-1. Put plainly: Inhibition of Herpes simplex virus 1 HF DNA polymerase-mediated DNA synthesis in African green monkey BSC1 cell nucleus at 25 to 300 ug/ml after 60 mins by [3H]-TTP incorporation assay relative to control. The class given is cell-based. As to conditions: Human alphaherpesvirus 1. The method, boiled down:
as §2

Molecule `Cn1cc(NC(=O)c2cc(NC(=O)c3cc([N+](=O)[O-])cn3C)cn2C)cc1C(=O)NCCC(=N)N` came in with an MNTC in data set [1] above 200 µg/mL. Also, in the data set with Human alphaherpesvirus 1 [2], the inhibition at 200 µg/mL was found to be 86.5%. Besides, the “inhibition of viral DNA synthesis (active/not active)” value (“inhibition … (active/not active)” for short) with BSC-1 [3] is “Active”.

`Cn1cc(NC(=O)c2cc(NC(=O)c3cc([N+](=O)[O-])cn3C)cn2C)cc1C(=O)Nc1ccc(C(=N)N)cc1` yielded an MNTC in [1] above 200 µg/mL. In addition, the inhibition at 200 µg/mL in the data set with Human alphaherpesvirus 1 [2] turned out to be 94.8%. Further, the “inhibition … (active/not active)” value in the data set with BSC-1 [3] was “inactive”.

With `Cn1cc(NC(=O)c2cc(NC(=O)c3cc(NC=O)cn3C)cn2C)cc1C(=O)NCCC(=N)N`, the inhibition result in the data set with BSC-1 [4] and in the data set with BSC-1 [7] was “Active” each time. In data set [1], the MNTC came out at 25 µg/mL. Also, in the data set on Human alphaherpesvirus 1 [5], the inhibition at 25 µg/mL was 99.7%. In addition, in the data set with BSC-1 [6], the inhibition was found to be 95%.

For the molecule `Cn1cc(NC(=O)c2cc(NC(=O)c3cc(NC=O)cn3C)cn2C)cc1C(=O)NCCC#N`, in the data set with BSC-1 [4], the inhibition entry was “Active”. This molecule also had an MNTC in data set [1] above 200 µg/mL. The inhibition at 200 µg/mL in the data set with Human alphaherpesvirus 1 [2] stood at 65.5%. In the data set with BSC-1 [6], the inhibition came out at 65%.

In the case of `Cn1cc(NC=O)cc1C(=O)Nc1cc(C(=O)Nc2cc(C(=O)Nc3cccc(C(=N)N)c3)n(C)c2)n(C)c1`, the inhibition result in the data set with BSC-1 [4] and in the data set on BSC-1 [7] was “Active” in each case. The molecule also showed an MNTC in data set [1] above 200 µg/mL. Moreover, the inhibition at 200 µg/mL in the data set on Human alphaherpesvirus 1 [2] is 97.1%. In the data set on BSC-1 [6], this molecule registered an inhibition of 65%.

In turn, `Cn1cc(NC(=O)c2cc([N+](=O)[O-])cn2C)cc1C(=O)Nc1cc(C(=O)Nc2ccccc2C(=N)N)n(C)c1` registered an MNTC in data set [1] above 200 µg/mL. For the same molecule, in the data set on Human alphaherpesvirus 1 [2], the inhibition at 200 µg/mL amounted to 96.9%. In the data set on BSC-1 [3], the “inhibition … (active/not active)” value is “inactive”.

`Cn1cc(NC(=O)c2cc(NC(=O)c3cc([N+](=O)[O-])cn3C)cn2C)cc1C(=O)NCC(=N)N` returned an MNTC in data set [1] of 50 µg/mL. In addition, the inhibition at 50 µg/mL with Human alphaherpesvirus 1 [8] is 98.1%. In the data set with BSC-1 [3], the “inhibition … (active/not active)” value is “inactive”.

As for `Cn1cc(NC=O)cc1C(=O)Nc1cc(C(=O)Nc2cc(C(=O)Nc3ccc(C(=N)N)cc3)n(C)c2)n(C)c1`, the inhibition entry in the data set with BSC-1 [4] was “Active”. Also, in [1], the MNTC was above 200 µg/mL. Further, in the data set on Human alphaherpesvirus 1 [2], the inhibition at 200 µg/mL is 76.4%. Also, in the data set with BSC-1 [6], the inhibition was below 42%.

As for `Cn1cc(NC(=O)c2cc(NC(=O)c3cc([N+](=O)[O-])cn3C)cn2C)cc1C(=O)Nc1cccc(C(=N)N)c1`, in [1], the MNTC is above 200 µg/mL. The inhibition at 200 µg/mL in the data set with Human alphaherpesvirus 1 [2] came out at 97.2%. In the data set with BSC-1 [3], the “inhibition … (active/not active)” value was “inactive”.

Consider `CC(CC(=N)N)NC(=O)c1cc(NC(=O)c2cc(NC(=O)c3cc([N+](=O)[O-])cn3C)cn2C)cn1C` (stereo not drawn), for which, in [1], the MNTC is above 200 µg/mL. Besides, the inhibition at 200 µg/mL in the data set with Human alphaherpesvirus 1 [2] worked out at 93.7%. Besides, in the data set on BSC-1 [3], the “inhibition … (active/not active)” value is “Active”.

For the molecule `CC(CC#N)NC(=O)c1cc(NC(=O)c2cc(NC(=O)c3cc(NC=O)cn3C)cn2C)cn1C` (stereo not drawn), the inhibition result in the data set with BSC-1 [4] and in the data set on BSC-1 [9] was “Active” in each case. For the same molecule, the MNTC in data set [1] was above 200 µg/mL. In the data set on Human alphaherpesvirus 1 [2], the inhibition at 200 µg/mL is 84.6%. For the same molecule, in the data set on BSC-1 [6], the inhibition is below 42%.

Regarding `Cn1cc(NC(=O)c2cc(NC(=O)c3cc(NC=O)cn3C)cn2C)cc1C(=O)NCC(=N)N`, the inhibition entry in the data set on BSC-1 [4] was “Active”. This molecule displayed an MNTC in data set [1] above 200 µg/mL. For the same molecule, in the data set with Human alphaherpesvirus 1 [2], the inhibition at 200 µg/mL was determined as 61%. For the same molecule, the inhibition in the data set on BSC-1 [6] amounted to 65%.

For `Cn1cc(NC=O)cc1C(=O)Nc1cc(C(=O)Nc2cc(C(=O)Nc3ccccc3C(=N)N)n(C)c2)n(C)c1`, in the data set with BSC-1 [4], the inhibition entry is “Active”. This molecule showed an MNTC in [1] above 200 µg/mL. Moreover, the inhibition at 200 µg/mL with Human alphaherpesvirus 1 [2] was determined as 96.7%. In the data set with BSC-1 [6], the inhibition was found to be 65%.

For the molecule `CC(CC(=N)N)NC(=O)c1cc(NC(=O)c2cc(NC(=O)c3cc(NC=O)cn3C)cn2C)cn1C` (stereo not drawn), the inhibition result with BSC-1 [4] is “Active”. In data set [1], this molecule displayed an MNTC above 200 µg/mL. Also, the inhibition at 200 µg/mL with Human alphaherpesvirus 1 [2] is 48%. The molecule also displayed an inhibition in the data set on BSC-1 [6] of 86%.
